Measured values reported in ChEMBL document CHEMBL1177654, “[d4U]-spacer-[HI-236] double-drug inhibitors of HIV-1 reverse-transcriptase” (Bioorg Med Chem, 2010).
pEC50, pIC50: −log10 of the molar value.

Columns and labels:
[1] = test system: MT2; assay: Cytotoxicity against human MT2 cells after 5 days by MTT assay; format: cell-based; conditions: mt2, 120 h
Method in brief: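 Mock-infected MT-2 cells (1 × 10^5 cells/mL) grown 5 days in RPMI 1640 with 10% dFBS and kanamycin at varying compound concentrations, in triplicate. Viability read by MTT (5 h), then acidified isopropanol lysis and absorbance at 595 nm. Triplicate averages plotted against concentration; CC50 is the concentration reducing viable cells by 50%.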

[2] = test system: Human immunodeficiency virus 1; assay: Antiviral activity against HIV1 3B infected in human MT-2 cells assessed as inhibition of viral-mediated cell death after 5 days by MTT assay; format: functional, organism-based; conditions: Human immunodeficiency virus 1, 3B, MT2, 120 h
Method in brief: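 MT-2 cells at 1 × 10^5 cells/mL infected with wild-type HIV-IIIB at MOI 0.1, cultured 5 days in RPMI 1640 with 10% dFBS and kanamycin across varying compound concentrations in triplicate. MTT added for 5 h, cells lysed with acidified isopropanol, absorbance read at 595 nm. Triplicate averages plotted as dose-response curves; EC50 is the concentration inhibiting viral-mediated cell death by 50%.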

[3] = target: Human immunodeficiency virus type 1 reverse transcriptase (Human immunodeficiency virus 1, UniProt Q72547); assay: Inhibition of HIV1 reverse transcriptase-mediated thymidine incorporation into D23/D36 primer-template preincubated for 15 mins by polyacrylamide gel-electrophoresis
Method in brief: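 RT at 6 nM active sites (from pre-steady-state active-site titration) pre-incubated ≥15 min with 1 μM 5′-radiolabelled D23/D36 primer/template, then ≥15 min on ice with inhibitor (DMSO held constant, <2%; DMSO-only control). Reaction started with 5 μM dTTP plus 10 mM MgCl2 (final concentrations), 15 min at 37 °C, quenched with 0.3 M EDTA. Products resolved on 20% denaturing PAGE. IC50 taken from a hyperbolic fit of product versus inhibitor concentration.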

Row | Structure (SMILES) | CC50 [1] | pEC50 [2] | pIC50 [3]
1 | COc1ccc(OCCOCC#Cc2cn([C@H]3C=C[C@@H](CO)O3)c(=O)[nH]c2=O)c(CCNC(=S)Nc2ccc(Br)cn2)c1 | 38000 nM | 5.89 | 6.24
2 | COc1ccc(OCCOCCOCC#Cc2cn([C@H]3C=C[C@@H](CO)O3)c(=O)[nH]c2=O)c(CCNC(=S)Nc2ccc(Br)cn2)c1 | 43000 nM | 5.72 | 6.07
3 | COc1ccc(OCCOCCOCCOCCOCC#Cc2cn([C@H]3C=C[C@@H](CO)O3)c(=O)[nH]c2=O)c(CCNC(=S)Nc2ccc(Br)cn2)c1 | 18000 nM | 5.51 | 5.85
4 | COC(=O)[C@H](C)NP(=O)(OC[C@@H]1C=C[C@H](n2cc(C#CCOCCOCCOCCOCCOc3ccc(OC)cc3CCNC(=S)Nc3ccc(Br)cn3)c(=O)[nH]c2=O)O1)Oc1ccc(C)cc1 (stereo not given in full) | 11000 nM | 5.54 | 5.64
5 | COc1ccc(OCCC#Cc2cn([C@H]3C=C[C@@H](CO)O3)c(=O)[nH]c2=O)c(CCNC(=S)Nc2ccc(Br)cn2)c1 | 17000 nM | 6.60 | 7.21
6 | COc1ccc(OC)c(CCNC(=S)Nc2ccc(Br)cn2)c1 | > 1000 nM | – | 7.42
7 | Cc1cn([C@H]2C=C[C@@H](CO)O2)c(=O)[nH]c1=O [STAVUDINE] | > 100000 nM | 5.64 | 5.02
